From article PMC9463105 (Chemmedchem, 2022) come the findings set out here.

One data set is described as follows: Cell viability assay. It is filed as cell-based. The following applies: human, HFF cells; for viability at 7 days, 10 µM: Cell‐based assays [at 10 μM] Cell viability %, triplicate, mean.
The target in the next data set is T1, HCMV pUL89‐C (Human cytomegalovirus, UniProt P16732).
T1 sequence (P16732 418-674 limits assumed): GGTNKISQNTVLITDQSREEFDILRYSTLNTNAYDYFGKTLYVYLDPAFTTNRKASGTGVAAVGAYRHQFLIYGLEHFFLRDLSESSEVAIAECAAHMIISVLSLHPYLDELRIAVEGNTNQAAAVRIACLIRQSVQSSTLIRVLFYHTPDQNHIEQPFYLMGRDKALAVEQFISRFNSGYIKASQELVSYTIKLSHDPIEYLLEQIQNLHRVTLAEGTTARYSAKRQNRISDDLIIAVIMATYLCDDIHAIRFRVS
The experiment in a line: In vitro pUL89‐C endonuclease assay. The conditions noted are these: for inhibition at 10 µM: read-out: Nuclease inhibition % at 10 μM; for IC50: IC50, dose response, duplicate. It is filed as biochemical.

The target in a further data set is T2, pUL89‐C (Human cytomegalovirus, UniProt P16732).
T2 sequence (P16732 418-674 limits assumed): T1 sequence (P16732 418-674 limits assumed)
The experiment in a line: pUL89‐C thermal shift assay. The following applies: 20 μM compound, compared to DMSO control. It counts as binding, Human cytomegalovirus (HCMV). In a few lines:
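pUL89-C was expressed in E. coli and Ni-purified via a C-terminal His tag. Test compound (20 μM) was incubated with 4 μg of this protein in 5 mM MnCl2, 30 mM Tris pH 8, 50 mM NaCl for 25 min at room temperature, with 1% DMSO final. Sypro Orange was the dye. ΔTm is the mean derivative Tm vs DMSO vehicle, triplicates, with at least two independent determinations.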

A further data set concerns HCMV ADCREGFP virus. Nature of the data set: HCMV replication assay. The conditions noted are these: HFF cells, triplicate, mean. It counts as cell-based, Human cytomegalovirus (HCMV).

The compound `O=C(O)c1nc(-c2ccc(C(F)(F)F)cc2)c2cccnc2c1O` [Compound 14] came in with a viability at 7 days, 10 µM in “Cell viability assay” of 97 ± 0.9%. Further, at HCMV pUL89‐C, the inhibition at 10 µM came to 19 ± 0.1%.
Turning to `Cc1ccc(CNC(=O)c2nc(-c3ccccc3)c3cccnc3c2O)cc1` [Compound 16a], in the data set “Cell viability assay”, the CC50 at 7 days was > 100 µM and the viability at 7 days, 10 µM came to 99 ± 2.6%. For the same compound, the “ΔTm (thermal shift)” value at pUL89‐C is recorded as > 0. Moreover, the inhibition at 10 µM on HCMV pUL89‐C amounted to 71 ± 2.4%.
`Nc1nc(O)c2ncn(COC(CO)CO)c2n1` [Compound 1, ganciclovir, reference compound]: the CC50 at 7 days in “Cell viability assay” is > 50 µM.
For `O=C(NCc1ccc(F)cc1)c1nc(Cl)c2cccnc2c1O` [Compound 15a], in “Cell viability assay”, the CC50 at 7 days is 60 ± 2.4 µM and the viability at 7 days, 10 µM is 97 ± 2.3%. Besides, the “ΔTm (thermal shift)” value on pUL89‐C is > 0. Moreover, at HCMV pUL89‐C, it took 4.3 ± 1.2 µM to reach half-maximal inhibition (IC50) and the inhibition at 10 µM was 49 ± 4.7%.
`O=C(NCc1ccc(F)cc1)c1nc(-c2ccccc2F)c2cccnc2c1O` [Compound 16d]: the viability at 7 days, 10 µM in the data set “Cell viability assay” is ≤ 70%. In addition, the inhibition at 10 µM on HCMV pUL89‐C turned out to be 17 ± 8.7%.
For the compound `O=C(NCc1ccc(Cl)c(Cl)c1)c1nc(Cl)c2cccnc2c1O` [Compound 15b], in “Cell viability assay”, the CC50 at 7 days is > 50 µM and the viability at 7 days, 10 µM stood at 95 ± 1%. Moreover, on HCMV pUL89‐C, half-maximal inhibition (IC50) was put at 13 ± 3.8 µM and the inhibition at 10 µM was 33 ± 5.3%.
Regarding `Cc1ccc(CNC(=O)c2nc(Cl)c3cccnc3c2O)cc1` [Compound 15d], in “Cell viability assay”, the CC50 at 7 days is > 50 µM and the viability at 7 days, 10 µM was found to be 96 ± 1.5%. Besides, the “ΔTm (thermal shift)” value on pUL89‐C is > 0. For the same compound, the inhibition at 10 µM at HCMV pUL89‐C is 66 ± 13%.
`O=C(NCc1ccc(F)cc1)c1nc(-c2cccc(Cl)c2)c2cccnc2c1O` [Compound 16e]: in the data set “Cell viability assay”, the viability at 7 days, 10 µM is ≤ 70%. Besides, the inhibition at 10 µM on HCMV pUL89‐C came out at 8.2 ± 1.9%.
For `O=C(NCc1ccc(F)c(Cl)c1)c1nc(Cl)c2cccnc2c1O` [Compound 15c], in that order: 100 ± 5.7% and 15 ± 2%.
For `COC(=O)c1nc(Cl)c2cccnc2c1O` [Compound 13], in that order: 96 ± 1% and 16 ± 2.5%.
With `COCCNC(=O)c1nc(Cl)c2cccnc2c1O` [Compound 15f], the viability at 7 days, 10 µM in the data set “Cell viability assay” was found to be 96 ± 2.1%. On HCMV pUL89‐C, the IC50 is 5.7 ± 0.39 µM and the inhibition at 10 µM stood at 51 ± 14%. Moreover, in the data set on HCMV ADCREGFP virus, the “Cell‐based assays [at 10 μM] Inhibition %” value is “insignificant”.
Regarding `COc1cccc(-c2nc(C(=O)NCc3ccc(C)cc3)c(O)c3ncccc23)c1` [Compound 16b], in the data set “Cell viability assay”, the CC50 at 7 days was > 60 µM and the viability at 7 days, 10 µM turned out to be 76 ± 1.7%. Moreover, on HCMV pUL89‐C, the IC50 was found to be 24 ± 5.4 µM and the inhibition at 10 µM was 52 ± 3.6%.
